Experimental data published in ChEMBL document CHEMBL4334444, “Studies of Jatrogossone A as a Reactive Oxygen Species Inducer in Cancer Cellular Models” (J Nat Prod, 2019).
pIC50: −log10 of the molar value. Active and inactive are the calls of the source. The rule behind the calls is not given here.

Assays:
[1] = test system: KOPN-8; test: Induction of mitochondrial membrane potential loss in human KOPN8 cells at 30 uM after 24 to 48 hrs by TMRM staining based flow cytometric analysis; assay type: functional, cell-based
Outline: (§1)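 TMRM flow cytometry. KOPN-8 (4 × 10^4 or 5 × 10^5 per well) or MCF-7 (2 × 10^4 or 2 × 10^5 per well) were seeded 24 h, then treated 24–48 h. FCCP 10 μM was added 10 min before staining as positive control. Cells were stained with TMRM 100 nM for 0.5 h, then PBS-washed, resuspended in PBS with 1% FBS and analysed by flow cytometry; DAPI flagged compromised cells.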

[2] = test system: KOPN-8; test: Induction of apoptosis in human KOPN8 cells assessed as early apoptotic cells at 10 uM after 24 hrs by Annexin V-FITC and propidium iodide staining based flow cytometry; assay type: functional, cell-based
Outline: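 KOPN-8 cells were plated at 1.00 × 10^6 per plate and held 12 h at 37 °C, then treated 24 h; positive control 2 μM staurosporine, vehicle DMSO. Cells were stained with Annexin V-FITC and PI and analysed by flow cytometry (FACSCalibur). Profiles are representative of three independent biological replicates.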

[3] = test system: MDA-MB-231; test: Induction of ROS colocalization in mitochondria of human MDA-MB-231 cells at 30 uM incubated for 1 hr by CellROX green reagent/mitotracker deep red staining based confocal microscopic method; assay type: functional, cell-based
Outline: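 MDA-MB-231 plated at 4 × 10^4/well in phenol-red-free medium, 12 h at 37 °C; for rescue, NAC 100 μM pretreatment 0.5 h. Compound 30 μM or DMSO for 1 h, then CellROX green 5 μM final, MitoTracker Deep Red 250 nM, Hoechst 33342 500 nM (0.5 h before imaging). Washed twice, live spinning-disk confocal at 63×; two independent experiments.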

[4] = Half life in human plasma; assay type: ADME, cell-free
[5] = test system: B-ALL; test: Cytotoxicity against BCR-ABL p185-positive mouse B-ALL cells overexpressing human BFL-1 assessed as inhibition of cell viability after 24 hrs by AnnexinV-FITC/propidium iodide staining based flow cytometric analysis; assay type: functional
[6] = test system: MCF7; test: Induction of mitochondrial membrane potential loss in human MCF7 cells at 30 uM after 24 to 48 hrs by TMRM staining based flow cytometric analysis; assay type: functional, cell-based; outline: as §1
[7] = Stability in DMSO assessed as micheal adduct formation by measuring intact compound incubated for 16 hrs in presence of glutathione by LC-MS analysis; assay type: physicochemical
[8] = Half life in simulated gastric fluid; assay type: ADME
[9] = test system: KOPN-8; test: Cell cycle arrest in human KOPN8 cells assessed as increase in accumulation at G2/M phase at 10 uM incubated for 24 hrs by propidium iodide staining based flow cytometric analysis relative to control; assay type: functional
Outline: (§2)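 KOPN-8 plated at 1.00 × 10^6 cells/plate, held 12 h at 37 °C, treated 24 h at 10 μM; DMSO vehicle and 2 μM staurosporine as controls. Cells fixed in cold methanol, RNase-treated, stained with PI (50 μg/mL); cell-cycle distribution by flow cytometry.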

[10] = test system: MCF7; test: Upregulation of Trx level in human MCF7 after 3 to 6 hrs by Western blot analysis; assay type: functional, cell-based
Outline: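 MCF-7 cells were exposed to compound for 3 or 6 h. Lysates were made in Tris-HCl pH 7.5 RIPA-type buffer with protease/phosphatase inhibitors and quantified by BCA. 30 μg protein per lane was run on 4–12% Bis-Tris SDS-PAGE in MES and transferred to nitrocellulose. Blots were probed for thioredoxin with tubulin as reference, detected with IR-dye secondaries (1:15 000) and scanned on an infrared imager.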

[11] = Stability in CH3CN assessed as micheal adduct formation by measuring intact compound incubated for 16 hrs in presence of glutathione by LC-MS analysis; assay type: physicochemical
[12] = test system: U2OS; test: Decrease in cell viability in human U2OS cells incubated for 24 hrs by GF-AFC reagent based ApoTox-Glo triplex assay; assay type: functional
Outline: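 ApoTox-Glo Triplex: cells held 12 h at 37 °C, then treated 24 h (100−0.15 μM). Viability/cytotoxicity reagent added, shaken, 30 min at 37 °C; viability read as GF-AFC fluorescence at 400Ex/505Em. Caspase-Glo 3/7 then added, 0.5 h at room temperature, luminescence read. Mean ± SEM of three independent experiments.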

[13] = test system: SEM cells; test: Antiproliferative activity against human SEM cells assessed as reduction in cell viability at 1 to 10 uM by CellTiter-Glo assay; assay type: functional, cell-based
Outline: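 CellTiter-Glo luminescent viability readout. Cells kept at 37 °C under 5% CO2. HMEC primary cells grown in basal medium with growth kit; leukemia lines and murine BCR-ABL (WT, Bax/Bak DKO) cultured per earlier description. Positive controls: staurosporine 25 μM, gambogic acid 10 μM, a toxic quinoline. At least two biological replicates in technical triplicate; luminescence normalized to untreated controls; EC50 computed.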

[14] = test system: B-ALL; test: Cytotoxicity against BCR-ABL p185- positive mouse B-ALL cells overexpressing human BCL-xL assessed as inhibition of cell viability after 24 hrs by AnnexinV-FITC/propidium iodide staining based flow cytometric analysis; assay type: functional
[15] = test system: KOPN-8; test: Cell cycle arrest in human KOPN8 cells assessed as decrease in accumulation at S phase at 10 uM incubated for 24 hrs by propidium iodide staining based flow cytometric analysis relative to control; assay type: functional; conditions: KOPN-8, 24 h; outline: as §2
[16] = test system: MCF7; test: Induction of apoptosis in human MCF7 cells assessed as increase in cleaved PARP 1 level at 1 to 100 uM after 24 hrs by Western blot analysis; assay type: functional, cell-based
Outline: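 Western blot of KOPN-8 and MCF-7 lysates made in RIPA-type buffer (Tris pH 7.5, Triton X-100, deoxycholate, SDS) with protease and phosphatase inhibitors. 30 μg protein per lane was run on 4–12% Bis-Tris SDS-PAGE and transferred to nitrocellulose. Blots were probed for cleaved caspase-7 and PARP-1 and detected with IR-dye secondaries. Menadione served as positive control: 10 μM in KOPN-8, 30 μM in MCF-7. Blots are representative of three independent experiments.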

[17] = test system: B-ALL; test: Cytotoxicity against BCR-ABL p185-positive human B-ALL cells harboring MCL-1 triple knock out mutant assessed as inhibition of cell viability after 24 hrs by AnnexinV-FITC/propidium iodide staining based flow cytometric analysis; assay type: functional
[18] = test system: MCF7; test: Induction of mitochondrial membrane potential loss in human MCF7 cells at 4 uM after 24 to 48 hrs by TMRM staining based flow cytometric analysis; assay type: functional, cell-based; outline: as §1
[19] = test system: SUM149PT; test: Antiproliferative activity against human SUM149 cells assessed as reduction in cell viability at 0.1 to 250 uM after 48 hrs by propidium iodide staining based fluorescence assay; assay type: functional
Outline: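 MDA-MB-231 and SUM149 seeded at 6 × 10^4 to 2 × 10^5 cells/well, cultured 24 h, then exposed for 48 h. Cells fixed in cold methanol, stained with 0.4% propidium iodide, fluorescence imaged. Viability expressed as percent surviving cells relative to vehicle wells.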

[20] = test system: KOPN-8; test: Upregulation of Trx expression in human KOPN8 at 1 uM after 24 hrs by Western blot analysis; assay type: functional, cell-based
Outline: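 Western blot of KOPN-8 or MCF-7 lysates, 30 μg protein per lane on 4–12% Bis-Tris SDS-PAGE and transferred to nitrocellulose. Blots were probed with an oxidative stress defense antibody cocktail (catalase, SOD1, Trx, smooth muscle actin) and tubulin, and detected with IR-dye secondaries on a LI-COR Odyssey.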

| half-life [4] | Stability [7] | half-life [8] | Stability [11] | SMILES | Activity [1] | Activity [2] | Activity [3] | pIC50 [5] | Activity [6] | Activity [9] | Activity [10] | inhibition [12] | inhibition [13] | pIC50 [14] | inhibition at 10 µM [15] | Activity [16] | pIC50 [17] | Activity [18] | inhibition [19] | Activity [20] |
| --- | --- | --- | --- | --- | --- | --- | --- | --- | --- | --- | --- | --- | --- | --- | --- | --- | --- | --- | --- | --- |
| 19.5 h | Stable | 124 h | Stable | CC(=O)O[C@H]1/C2=C/[C@@H](C)C(=O)C[C@H]3[C@@H](/C=C(\C)C(=O)[C@H]2C[C@H]1C)C3(C)C | Active | inactive | Active | 5.37 | inactive | 10% | Dose-dependent effect | Dose-dependent effect | Active | 4.62 | 5% | Active | 4.71 |  |  |  |
|  |  |  |  | CC1=C2CC(C)(C)/C=C/C(=O)/C(C)=C\C3=C[C@H](C)C[C@]3(O2)C1=O [JATROPHONE] |  |  |  |  |  |  |  |  |  |  |  |  |  | inactive | Active | inactive |
